Data as given in ChEMBL document CHEMBL4689842, “EUbOPEN Chemogenomics Library wave 1” (2021).

Test system: HEK-293T
Assay: Multiplex assay against HEK293T;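 for Population Tubulin-Different-Phenotype (%): share of the cells with healthy nuclei that show this phenotype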
Type: toxicity, cell-based
Details: human
Summary of the method: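 Tubulin, mitochondrial-mass and membrane-permeability phenotypes are per cents of healthy-nucleus cells. Cells were gated by CellPathfinder machine learning into Hoechst high-intensity objects or normal cells, normal cells into healthy, pyknosed or fragmented nuclei, and pyknosed cells into mitotic or apoptotic. Before that, live cells stained at seeding with Hoechst33342, BioTracker Green Microtubule Cytoskeleton Dye, MitoTracker Red and Annexin V Alexa Fluor 680 were imaged on a CQ1 microscope at 37°C and 5% CO2 after compound addition.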

[1] = 12 h, 1 µM, compound concentration 1 uM, replicate 1
[2] = 12 h, 1 µM, compound concentration 1 uM, replicate 2
[3] = 12 h, 10 µM, compound concentration 10 uM, replicate 1
[4] = 12 h, 10 µM, compound concentration 10 uM, replicate 2
[5] = 24 h, 1 µM, compound concentration 1 uM, replicate 1
[6] = 24 h, 1 µM, compound concentration 1 uM, replicate 2
[7] = 24 h, 10 µM, compound concentration 10 uM, replicate 1
[8] = 24 h, 10 µM, compound concentration 10 uM, replicate 2
[9] = 48 h, 1 µM, compound concentration 1 uM, replicate 1
[10] = 48 h, 1 µM, compound concentration 1 uM, replicate 2
[11] = 48 h, 10 µM, compound concentration 10 uM, replicate 1
[12] = 48 h, 10 µM, compound concentration 10 uM, replicate 2

SMILES: Cc1ccc(NC(=O)Nc2cc(C(F)(F)F)ccc2F)cc1Nc1ccc2c(c1)NC(=O)/C2=C\c1ccc[nH]1
- Population Apoptotic (%) [1]: 13%
- Population Fragmented Nuclei (%) [1]: 19%
- Population Healthy Nuclei (%) [1]: 28%
- Population Hoechst High Intensity Objects (%) [1]: 16%
- Population Membrane Permeable-Phenotype (%) [1]: 59%
- Population Mitochondria Different-Phenotype (%) [1]: 0%
- Population Mitotic Cells (%) [1]: 86%
- Population Normal (%) [1]: 83%
- Population Pyknosed Nuclei (%) [1]: 51%
- Population Tubulin-Different-Phenotype (%) [1]: 28%
- Total Cell Count [1]: 644
- Population Apoptotic (%) [2]: 2%
- Population Fragmented Nuclei (%) [2]: 2%
- Population Healthy Nuclei (%) [2]: 83%
- Population Hoechst High Intensity Objects (%) [2]: 2%
- Population Mitotic Cells (%) [2]: 97%
- Population Normal (%) [2]: 97%
- Population Pyknosed Nuclei (%) [2]: 13%
- Population Tubulin-Different-Phenotype (%) [2]: 50%
- Total Cell Count [2]: 1372
- Population Apoptotic (%) [3]: 14%
- Population Fragmented Nuclei (%) [3]: 10%
- Population Healthy Nuclei (%) [3]: 68%
- Population Hoechst High Intensity Objects (%) [3]: 6%
- Population Membrane Permeable-Phenotype (%) [3]: 1%
- Population Mitochondria Different-Phenotype (%) [3]: 3%
- Population Mitotic Cells (%) [3]: 85%
- Population Normal (%) [3]: 93%
- Population Pyknosed Nuclei (%) [3]: 21%
- Population Tubulin-Different-Phenotype (%) [3]: 0%
- Total Cell Count [3]: 577
- Population Apoptotic (%) [4]: 4%
- Population Fragmented Nuclei (%) [4]: 7%
- Population Healthy Nuclei (%) [4]: 87%
- Population Hoechst High Intensity Objects (%) [4]: 2%
- Population Mitochondria Different-Phenotype (%) [4]: 5%
- Population Mitotic Cells (%) [4]: 95%
- Population Normal (%) [4]: 97%
- Population Pyknosed Nuclei (%) [4]: 5%
- Population Tubulin-Different-Phenotype (%) [4]: 2%
- Total Cell Count [4]: 1471
- Population Apoptotic (%) [5]: 15%
- Population Fragmented Nuclei (%) [5]: 20%
- Population Healthy Nuclei (%) [5]: 34%
- Population Hoechst High Intensity Objects (%) [5]: 14%
- Population Membrane Permeable-Phenotype (%) [5]: 47%
- Population Mitochondria Different-Phenotype (%) [5]: 0%
- Population Mitotic Cells (%) [5]: 84%
- Population Normal (%) [5]: 85%
- Population Pyknosed Nuclei (%) [5]: 45%
- Population Tubulin-Different-Phenotype (%) [5]: 33%
- Total Cell Count [5]: 618
- Population Apoptotic (%) [6]: 3%
- Population Fragmented Nuclei (%) [6]: 4%
- Population Healthy Nuclei (%) [6]: 82%
- Population Hoechst High Intensity Objects (%) [6]: 4%
- Population Membrane Permeable-Phenotype (%) [6]: 52%
- Population Mitotic Cells (%) [6]: 96%
- Population Normal (%) [6]: 95%
- Population Pyknosed Nuclei (%) [6]: 13%
- Population Tubulin-Different-Phenotype (%) [6]: 68%
- Total Cell Count [6]: 1297
- Population Apoptotic (%) [7]: 14%
- Population Fragmented Nuclei (%) [7]: 7%
- Population Healthy Nuclei (%) [7]: 82%
- Population Hoechst High Intensity Objects (%) [7]: 2%
- Population Membrane Permeable-Phenotype (%) [7]: 2%
- Population Mitochondria Different-Phenotype (%) [7]: 1%
- Population Mitotic Cells (%) [7]: 85%
- Population Normal (%) [7]: 97%
- Population Pyknosed Nuclei (%) [7]: 10%
- Population Tubulin-Different-Phenotype (%) [7]: 1%
- Total Cell Count [7]: 682
- Population Apoptotic (%) [8]: 0%
- Population Fragmented Nuclei (%) [8]: 18%
- Population Healthy Nuclei (%) [8]: 79%
- Population Hoechst High Intensity Objects (%) [8]: 3%
- Population Membrane Permeable-Phenotype (%) [8]: 3%
- Population Mitochondria Different-Phenotype (%) [8]: 0%
- Population Mitotic Cells (%) [8]: 100%
- Population Normal (%) [8]: 96%
- Population Pyknosed Nuclei (%) [8]: 2%
- Population Tubulin-Different-Phenotype (%) [8]: 2%
- Total Cell Count [8]: 2446

SMILES: C=CC(=O)Nc1cc(-n2c(=O)ccc3cnc4ccc(-c5ccc(NS(C)(=O)=O)cc5)cc4c32)ccc1C
- Population Apoptotic (%) [1]: 44%
- Population Fragmented Nuclei (%) [1]: 15%
- Population Healthy Nuclei (%) [1]: 22%
- Population Hoechst High Intensity Objects (%) [1]: 22%
- Population Membrane Permeable-Phenotype (%) [1]: 0%
- Population Mitochondria Different-Phenotype (%) [1]: 76%
- Population Mitotic Cells (%) [1]: 55%
- Population Normal (%) [1]: 77%
- Population Pyknosed Nuclei (%) [1]: 62%
- Population Tubulin-Different-Phenotype (%) [1]: 50%
- Total Cell Count [1]: 174
- Population Apoptotic (%) [2]: 13%
- Population Fragmented Nuclei (%) [2]: 13%
- Population Healthy Nuclei (%) [2]: 35%
- Population Hoechst High Intensity Objects (%) [2]: 5%
- Population Membrane Permeable-Phenotype (%) [2]: 17%
- Population Mitochondria Different-Phenotype (%) [2]: 15%
- Population Mitotic Cells (%) [2]: 86%
- Population Normal (%) [2]: 94%
- Population Pyknosed Nuclei (%) [2]: 50%
- Population Tubulin-Different-Phenotype (%) [2]: 26%
- Total Cell Count [2]: 171
- Population Apoptotic (%) [3]: 50%
- Population Fragmented Nuclei (%) [3]: 20%
- Population Healthy Nuclei (%) [3]: 19%
- Population Hoechst High Intensity Objects (%) [3]: 16%
- Population Membrane Permeable-Phenotype (%) [3]: 0%
- Population Mitochondria Different-Phenotype (%) [3]: 86%
- Population Mitotic Cells (%) [3]: 50%
- Population Normal (%) [3]: 83%
- Population Pyknosed Nuclei (%) [3]: 60%
- Population Tubulin-Different-Phenotype (%) [3]: 63%
- Total Cell Count [3]: 184
- Population Apoptotic (%) [4]: 13%
- Population Fragmented Nuclei (%) [4]: 0%
- Population Healthy Nuclei (%) [4]: 40%
- Population Hoechst High Intensity Objects (%) [4]: 8%
- Population Membrane Permeable-Phenotype (%) [4]: 9%
- Population Mitochondria Different-Phenotype (%) [4]: 34%
- Population Mitotic Cells (%) [4]: 86%
- Population Normal (%) [4]: 91%
- Population Pyknosed Nuclei (%) [4]: 58%
- Population Tubulin-Different-Phenotype (%) [4]: 42%
- Total Cell Count [4]: 204
- Population Apoptotic (%) [5]: 42%
- Population Fragmented Nuclei (%) [5]: 15%
- Population Healthy Nuclei (%) [5]: 28%
- Population Hoechst High Intensity Objects (%) [5]: 19%
- Population Membrane Permeable-Phenotype (%) [5]: 15%
- Population Mitochondria Different-Phenotype (%) [5]: 62%
- Population Mitotic Cells (%) [5]: 57%
- Population Normal (%) [5]: 80%
- Population Pyknosed Nuclei (%) [5]: 55%
- Population Tubulin-Different-Phenotype (%) [5]: 57%
- Total Cell Count [5]: 173
- Population Apoptotic (%) [6]: 11%
- Population Fragmented Nuclei (%) [6]: 9%
- Population Healthy Nuclei (%) [6]: 58%
- Population Hoechst High Intensity Objects (%) [6]: 3%
- Population Membrane Permeable-Phenotype (%) [6]: 11%
- Population Mitochondria Different-Phenotype (%) [6]: 16%
- Population Mitotic Cells (%) [6]: 88%
- Population Normal (%) [6]: 96%
- Population Pyknosed Nuclei (%) [6]: 31%
- Population Tubulin-Different-Phenotype (%) [6]: 32%
- Total Cell Count [6]: 199
- Population Apoptotic (%) [7]: 48%
- Population Fragmented Nuclei (%) [7]: 19%
- Population Healthy Nuclei (%) [7]: 22%
- Population Hoechst High Intensity Objects (%) [7]: 13%
- Population Membrane Permeable-Phenotype (%) [7]: 0%
- Population Mitochondria Different-Phenotype (%) [7]: 78%
- Population Mitotic Cells (%) [7]: 51%
- Population Normal (%) [7]: 86%
- Population Pyknosed Nuclei (%) [7]: 58%
- Population Tubulin-Different-Phenotype (%) [7]: 59%
- Total Cell Count [7]: 194
- Population Apoptotic (%) [8]: 25%
- Population Fragmented Nuclei (%) [8]: 4%
- Population Healthy Nuclei (%) [8]: 56%
- Population Hoechst High Intensity Objects (%) [8]: 2%
- Population Membrane Permeable-Phenotype (%) [8]: 7%
- Population Mitochondria Different-Phenotype (%) [8]: 30%
- Population Mitotic Cells (%) [8]: 74%
- Population Normal (%) [8]: 97%
- Population Pyknosed Nuclei (%) [8]: 39%
- Population Tubulin-Different-Phenotype (%) [8]: 57%
- Total Cell Count [8]: 228
- Population Apoptotic (%) [9]: 45%
- Population Fragmented Nuclei (%) [9]: 21%
- Population Healthy Nuclei (%) [9]: 17%
- Population Hoechst High Intensity Objects (%) [9]: 23%
- Population Membrane Permeable-Phenotype (%) [9]: 3%
- Population Mitochondria Different-Phenotype (%) [9]: 40%
- Population Mitotic Cells (%) [9]: 54%
- Population Normal (%) [9]: 76%
- Population Pyknosed Nuclei (%) [9]: 60%
- Population Tubulin-Different-Phenotype (%) [9]: 33%
- Total Cell Count [9]: 204
- Population Apoptotic (%) [10]: 9%
- Population Fragmented Nuclei (%) [10]: 7%
- Population Healthy Nuclei (%) [10]: 81%
- Population Hoechst High Intensity Objects (%) [10]: 6%
- Population Membrane Permeable-Phenotype (%) [10]: 10%
- Population Mitochondria Different-Phenotype (%) [10]: 4%
- Population Mitotic Cells (%) [10]: 90%
- Population Normal (%) [10]: 93%
- Population Pyknosed Nuclei (%) [10]: 10%
- Population Tubulin-Different-Phenotype (%) [10]: 22%
- Total Cell Count [10]: 321
- Population Apoptotic (%) [11]: 52%
- Population Fragmented Nuclei (%) [11]: 24%
- Population Healthy Nuclei (%) [11]: 18%
- Population Hoechst High Intensity Objects (%) [11]: 18%
- Population Membrane Permeable-Phenotype (%) [11]: 16%
- Population Mitochondria Different-Phenotype (%) [11]: 29%
- Population Mitotic Cells (%) [11]: 47%
- Population Normal (%) [11]: 81%
- Population Pyknosed Nuclei (%) [11]: 56%
- Population Tubulin-Different-Phenotype (%) [11]: 45%
- Total Cell Count [11]: 204
- Population Apoptotic (%) [12]: 17%
- Population Fragmented Nuclei (%) [12]: 5%
- Population Healthy Nuclei (%) [12]: 79%
- Population Hoechst High Intensity Objects (%) [12]: 3%
- Population Membrane Permeable-Phenotype (%) [12]: 8%
- Population Mitochondria Different-Phenotype (%) [12]: 6%
- Population Mitotic Cells (%) [12]: 82%
- Population Normal (%) [12]: 96%
- Population Pyknosed Nuclei (%) [12]: 15%
- Population Tubulin-Different-Phenotype (%) [12]: 27%
- Total Cell Count [12]: 457
